Data as given in ChEMBL document CHEMBL1926577, “Novel 1,3,4-heterodiazole analogues: synthesis and in-vitro antitumor activity” (2012).

Legend:
Type in all cases: functional
[1] = system: CCRF-CEM; experiment: Growth inhibition of human CCRF-CEM cells at 10 uM after 48 hrs by coulter counter method; details: read-out: GI
How it was run: (§1)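 NCI 60-cell-line panel, single dose. Compound dissolved first in DMSO, then diluted in phosphate-buffered saline so that every final dilution held under 1% DMSO. Duplicate wells received cells at 6 × 10⁴ cells/ml. Controls held PBS/DMSO at the same dilution. Plates were incubated 48 h at 37 °C under 5% CO₂. Cells were then diluted 10-fold in saline and counted on a Coulter counter, with counts corrected for the dilution. Results are given as percent growth inhibition.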

[2] = system: HL-60(TB); experiment: Growth inhibition of human HL-60(TB) cells at 10 uM after 48 hrs by coulter counter method; details: HL-60, 48 h, read-out: GI
How it was run: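 Single-dose screen on the NCI 60-line panel (leukemia subpanel). Compound is dissolved in DMSO and diluted in PBS, with final DMSO below 1%. Duplicate wells hold 6 × 10⁴ cells/ml at 37 °C, 5% CO₂, for 48 h. Cells are counted by Coulter counter after 10-fold saline dilution. Read-out is percent growth versus PBS/DMSO controls, expressed as % growth inhibition.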

[3] = system: K562; experiment: Growth inhibition of human K562 cells at 10 uM after 48 hrs by coulter counter method; details: K562, 48 h, read-out: GI; how it was run: as §1
[4] = system: MOLT-4; experiment: Growth inhibition of human MOLT4 cells at 10 uM after 48 hrs by coulter counter method; details: MOLT-4, 48 h, read-out: GI; how it was run: as §1
[5] = system: RPMI-8226; experiment: Growth inhibition of human RPMI8226 cells at 10 uM after 48 hrs by coulter counter method; details: RPMI-8226, 48 h, read-out: GI; how it was run: as §1
[6] = system: SR; experiment: Growth inhibition of human SR cells at 10 uM after 48 hrs by coulter counter method; details: read-out: GI; how it was run: as §1
[7] = system: A549; experiment: Growth inhibition of human A549 cells at 10 uM after 48 hrs by coulter counter method; details: A549, 48 h, read-out: GI; how it was run: as §1
[8] = system: EKVX; experiment: Growth inhibition of human EKVX cells at 10 uM after 48 hrs by coulter counter method; details: read-out: GI; how it was run: as §1
[9] = system: NCI-H226; experiment: Growth inhibition of human NCI-H226 cells at 10 uM after 48 hrs by coulter counter method; details: NCI-H226, 48 h, read-out: GI; how it was run: as §1
[10] = system: NCI-H23; experiment: Growth inhibition of human NCI-H23 cells at 10 uM after 48 hrs by coulter counter method; details: NCI-H23, 48 h, read-out: GI; how it was run: as §1
[11] = system: NCI-H322M; experiment: Growth inhibition of human NCI-H322M cells at 10 uM after 48 hrs by coulter counter method; details: read-out: GI; how it was run: as §1
[12] = system: NCI-H522; experiment: Growth inhibition of human NCI-H522 cells at 10 uM after 48 hrs by coulter counter method; details: NCI-H522, 48 h, read-out: GI; how it was run: as §1
[13] = system: HCT-116; experiment: Growth inhibition of human HCT116 cells at 10 uM after 48 hrs by coulter counter method; details: HCT-116, 48 h, read-out: GI; how it was run: as §1
[14] = system: HCT-15; experiment: Growth inhibition of human HCT15 cells at 10 uM after 48 hrs by coulter counter method; details: HCT-15, 48 h, read-out: GI; how it was run: as §1
[15] = system: HT-29; experiment: Growth inhibition of human HT-29 cells at 10 uM after 48 hrs by coulter counter method; details: HT-29, 48 h, read-out: GI; how it was run: as §1
[16] = system: KM12; experiment: Growth inhibition of human KM12 cells at 10 uM after 48 hrs by coulter counter method; details: KM12, 48 h, read-out: GI; how it was run: as §1
[17] = system: SF-268; experiment: Growth inhibition of human SF268 cells at 10 uM after 48 hrs by coulter counter method; details: SF-268, 48 h, read-out: GI; how it was run: as §1
[18] = system: SF-295; experiment: Growth inhibition of human SF295 cells at 10 uM after 48 hrs by coulter counter method; details: SF-295, 48 h, read-out: GI; how it was run: as §1
[19] = system: SNB-19; experiment: Growth inhibition of human SNB19 cells at 10 uM after 48 hrs by coulter counter method; details: SNB-19, 48 h, read-out: GI; how it was run: as §1
[20] = system: SNB-75; experiment: Growth inhibition of human SNB75 cells at 10 uM after 48 hrs by coulter counter method; details: SNB-75, 48 h, read-out: GI; how it was run: as §1
[21] = system: U-251; experiment: Growth inhibition of human U251 cells at 10 uM after 48 hrs by coulter counter method; details: U-251, 48 h, read-out: GI; how it was run: as §1
[22] = system: LOX IMVI; experiment: Growth inhibition of human LOXIMVI cells at 10 uM after 48 hrs by coulter counter method; details: read-out: GI; how it was run: as §1
[23] = system: Malme-3M; experiment: Growth inhibition of human MALME-3M cells at 10 uM after 48 hrs by coulter counter method; details: read-out: GI; how it was run: as §1
[24] = system: M14; experiment: Growth inhibition of human M14 cells at 10 uM after 48 hrs by coulter counter method; details: M14, 48 h, read-out: GI; how it was run: as §1
[25] = system: MDA-MB-435; experiment: Growth inhibition of human MDA-MB-435 cells at 10 uM after 48 hrs by coulter counter method; details: MDA-MB-435, 48 h, read-out: GI; how it was run: as §1
[26] = system: SK-MEL-2; experiment: Growth inhibition of human SK-MEL-2 cells at 10 uM after 48 hrs by coulter counter method; details: SK-MEL-2, 48 h, read-out: GI; how it was run: as §1
[27] = system: SK-MEL-28; experiment: Growth inhibition of human SK-MEL-28 cells at 10 uM after 48 hrs by coulter counter method; details: SK-MEL-28, 48 h, read-out: GI; how it was run: as §1
[28] = system: SK-MEL-5; experiment: Growth inhibition of human SK-MEL-5 cells at 10 uM after 48 hrs by coulter counter method; details: SK-MEL-5, 48 h, read-out: GI; how it was run: as §1
[29] = system: UACC-257; experiment: Growth inhibition of human UACC257 cells at 10 uM after 48 hrs by coulter counter method; details: UACC-257, 48 h, read-out: GI; how it was run: as §1
[30] = system: UACC-62; experiment: Growth inhibition of human UACC62 cells at 10 uM after 48 hrs by coulter counter method; details: UACC-62, 48 h, read-out: GI; how it was run: as §1
[31] = system: IGROV-1; experiment: Growth inhibition of human IGROV1 cells at 10 uM after 48 hrs by coulter counter method; details: IGROV-1, 48 h, read-out: GI; how it was run: as §1
[32] = system: OVCAR-8; experiment: Growth inhibition of human OVCAR8 cells at 10 uM after 48 hrs by coulter counter method; details: OVCAR-8, 48 h, read-out: GI; how it was run: as §1
[33] = system: NCI/ADR-RES; experiment: Growth inhibition of human NCI/ADR-RES cells at 10 uM after 48 hrs by coulter counter method; details: read-out: GI; how it was run: as §1
[34] = system: 786-0; experiment: Growth inhibition of human 786-0 cells at 10 uM after 48 hrs by coulter counter method; details: 786-0, 48 h, read-out: GI; how it was run: as §1
[35] = system: A498; experiment: Growth inhibition of human A498 cells at 10 uM after 48 hrs by coulter counter method; details: A498, 48 h, read-out: GI; how it was run: as §1
[36] = system: ACHN; experiment: Growth inhibition of human ACHN cells at 10 uM after 48 hrs by coulter counter method; details: read-out: GI; how it was run: as §1
[37] = system: CAKI-1; experiment: Growth inhibition of human Caki1 cells at 10 uM after 48 hrs by coulter counter method; details: CAKI-1, 48 h, read-out: GI; how it was run: as §1
[38] = system: SN12C; experiment: Growth inhibition of human SN12C cells at 10 uM after 48 hrs by coulter counter method; details: read-out: GI; how it was run: as §1
[39] = system: TK-10; experiment: Growth inhibition of human TK10 cells at 10 uM after 48 hrs by coulter counter method; details: TK-10, 48 h, read-out: GI; how it was run: as §1
[40] = system: UO-31; experiment: Growth inhibition of human UO31 cells at 10 uM after 48 hrs by coulter counter method; details: UO-31, 48 h, read-out: GI; how it was run: as §1
[41] = system: PC-3; experiment: Growth inhibition of human PC3 cells at 10 uM after 48 hrs by coulter counter method; details: PC-3, 48 h, read-out: GI; how it was run: as §1
[42] = system: MCF7; experiment: Growth inhibition of human MCF7 cells at 10 uM after 48 hrs by coulter counter method; details: MCF7, 48 h, read-out: GI; how it was run: as §1
[43] = system: BT-549; experiment: Growth inhibition of human BT549 cells at 10 uM after 48 hrs by coulter counter method; details: BT-549, 48 h, read-out: GI; how it was run: as §1
[44] = system: T47D; experiment: Growth inhibition of human T47D cells at 10 uM after 48 hrs by coulter counter method; details: read-out: GI; how it was run: as §1
[45] = system: MDA-MB-468; experiment: Growth inhibition of human MDA-MB-468 cells at 10 uM after 48 hrs by coulter counter method; details: MDA-MB-468, 48 h, read-out: GI; how it was run: as §1

Q: Which results are given for NC1=CC(N)=NC2OC(c3ccc(Cl)cc3)=NN12 (stereo not given)?
A: inhibition of growth at 10 µM [1]: < 10%; inhibition of growth at 10 µM [2]: < 10%; inhibition of growth at 10 µM [3]: < 10%; inhibition of growth at 10 µM [4]: < 10%; inhibition of growth at 10 µM [5]: < 10%; inhibition of growth at 10 µM [6]: < 10%; inhibition of growth at 10 µM [7]: < 10%; inhibition of growth at 10 µM [8]: < 10%; inhibition of growth at 10 µM [9]: < 10%; inhibition of growth at 10 µM [10]: < 10%; inhibition of growth at 10 µM [11]: < 10%; inhibition of growth at 10 µM [12]: 14%; inhibition of growth at 10 µM [13]: < 10%; inhibition of growth at 10 µM [14]: < 10%; inhibition of growth at 10 µM [15]: < 10%; inhibition of growth at 10 µM [16]: < 10%; inhibition of growth at 10 µM [17]: < 10%; inhibition of growth at 10 µM [18]: < 10%; inhibition of growth at 10 µM [19]: < 10%; inhibition of growth at 10 µM [20]: < 10%; inhibition of growth at 10 µM [21]: < 10%; inhibition of growth at 10 µM [22]: < 10%; inhibition of growth at 10 µM [23]: < 10%; inhibition of growth at 10 µM [24]: < 10%; inhibition of growth at 10 µM [25]: < 10%; inhibition of growth at 10 µM [26]: 10.3%; inhibition of growth at 10 µM [27]: < 10%; inhibition of growth at 10 µM [28]: < 10%; inhibition of growth at 10 µM [29]: < 10%; inhibition of growth at 10 µM [30]: < 10%; inhibition of growth at 10 µM [31]: < 10%; inhibition of growth at 10 µM [32]: < 10%; inhibition of growth at 10 µM [33]: < 10%; inhibition of growth at 10 µM [34]: < 10%; inhibition of growth at 10 µM [35]: < 10%; inhibition of growth at 10 µM [36]: < 10%; inhibition of growth at 10 µM [37]: 20.5%; inhibition of growth at 10 µM [38]: < 10%; inhibition of growth at 10 µM [39]: < 10%; inhibition of growth at 10 µM [40]: 23.8%; inhibition of growth at 10 µM [41]: 16.3%; inhibition of growth at 10 µM [42]: < 10%; inhibition of growth at 10 µM [43]: < 10%; inhibition of growth at 10 µM [44]: < 10%; inhibition of growth at 10 µM [45]: < 10%
